From ChEMBL document CHEMBL4251576, “Synthesis and biological evaluation of curcumin inspired imidazo[1,2-a]pyridine analogues as tubulin polymerization inhibitors” (Eur J Med Chem, 2018)
Calls of active or inactive are those of the source. No cut-off for these calls is given here.

What was measured:
PC-3 [1] = assay: Cytotoxicity against human PC3 cells assessed as inhibition of cell viability after 48 hrs by MTT assay; type: functional, cell-based; settings: PC-3, 48 h
Procedure, shortened: (§1)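 Cells were seeded at 2.5‒5 x 10^3 per well in DMEM or RPMI with 10% FBS and grown 24 h at 37 °C under CO2. Compounds diluted in medium were added alongside vehicle control for 48 h. MTT (0.5 mg/mL) was added for 4 h, formazan dissolved in DMSO and absorbance read at 570 nm. IC50 is the concentration giving 50% loss of viability; mean ± SD of three experiments, each in triplicate.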

PC-3 [2] = assay: Induction of apoptosis in human PC3 cells assessed as necrotic cells at 2 uM after 24 hrs by FITC-annexin V/propidium iodide staining-based flow cytometric method (reference value: 0.32%); type: functional
PC-3 [3] = assay: Induction of mitochondrial membrane depolarization in human PC3 cells at 2 uM after 24 hrs by JC1 staining-based flow cytometric method (reference value: 11.9%); type: functional
PC-3 [4] = assay: Induction of apoptosis in human PC3 cells assessed as late apoptotic cells at 4 uM after 24 hrs by FITC-annexin V/propidium iodide staining-based flow cytometric method (reference value: 5.75%); type: functional
PC-3 [5] = assay: Induction of mitochondrial membrane depolarization in human PC3 cells at 4 uM after 24 hrs by JC1 staining-based flow cytometric method (reference value: 11.9%); type: functional
4T1 = assay: Cytotoxicity against mouse 4T1 cells assessed as inhibition of cell viability after 48 hrs by MTT assay; type: functional, cell-based; settings: 4T1, 48 h; procedure, shortened: as §1
PC-3 [6] = assay: Induction of mitochondrial membrane depolarization in human PC3 cells after 24 hrs by JC1 staining-based flow cytometric method; type: functional, cell-based
PC-3 [7] = assay: Cell cycle arrest in human PC3 cells assessed as accumulation at S phase at 1 uM after 24 hrs by propidium iodide staining-based flow cytometric method (reference value: 8.08%); type: functional
Sus scrofa = organism: Sus scrofa; assay: Inhibition of tubulin polymerization in porcine brain at 10 uM after 60 mins by fluorescence assay relative to control
Procedure, shortened: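 Cell-free kit assay using porcine brain tubulin (2 mg/mL) in 80 mM PIPES pH 6.9 with 2.0 mM MgCl2, 0.5 mM EGTA, 1.0 mM GTP and glycerol; compound at 10 µM final, nocodazole as positive control. Polymerization tracked over time as fluorescence of a reporter incorporated into microtubules (ex 360 nm, em 440 nm), with inhibition relative to control.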

NCI-H460 [8] = assay: Potency index, ratio of curcumin IC50 to test compound IC50 for human NCI-H460 cells; type: functional
PC-3 [9] = assay: Induction of apoptosis in human PC3 cells after 24 hrs by FITC-annexin V/propidium iodide staining-based flow cytometric method; type: functional, cell-based
PC-3 [10] = assay: Induction of apoptosis in human PC3 cells assessed as blebbing of cell membrane at 0.5 uM after 48 hrs by acridine orange/ethidium bromide staining-based fluorescence inverted microscopic method; type: functional
Procedure, shortened: (§2)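 PC-3 cells (25000/well) grown 24 h, then exposed 48 h to 0.5, 1 or 2 µM with DMSO control. After PBS wash, stained with acridine orange and ethidium bromide (10 µg/mL each) and imaged at once by fluorescence inverted microscopy (ex 488 nm, em 530 nm, 200x).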

PC-3 [11] = assay: Cell cycle arrest in human PC3 cells assessed as accumulation at subG1 phase at 1 uM after 24 hrs by propidium iodide staining-based flow cytometric method (reference value: 0.38%); type: functional
PC-3 [12] = assay: Cell cycle arrest in human PC3 cells assessed as accumulation at G2/M phase at 2 uM after 24 hrs by propidium iodide staining-based flow cytometric method (reference value: 33.13%); type: functional
PC-3 [13] = assay: Induction of apoptosis in human PC3 cells assessed as nuclei fragmentation at 1 to 2 uM after 48 hrs by DAPI staining-based fluorescence microscopic method; type: functional, cell-based
Procedure, shortened: (§3)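 PC-3 cells (25000/well) adhered overnight, then treated 48 h at 1 or 2 µM. After PBS wash, fixed 20 min in 4% neutral buffered formalin, permeabilized 5 min with 0.2% Triton X, and stained 10 min at room temperature with DAPI (1 µg/mL). Nuclei viewed by fluorescence microscopy (ex 350 nm, em 460 nm, 200x).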

PC-3 [14] = assay: Cell cycle arrest in human PC3 cells assessed as accumulation at G0/G1 phase after 24 hrs by propidium iodide staining-based flow cytometric method; type: functional
PC-3 [15] = assay: Induction of apoptosis in human PC3 cells assessed as early apoptotic cells at 2 uM after 24 hrs by FITC-annexin V/propidium iodide staining-based flow cytometric method (reference value: 7.62%); type: functional
PC-3 [16] = assay: Induction of apoptosis in human PC3 cells assessed as necrotic cells at 4 uM after 24 hrs by FITC-annexin V/propidium iodide staining-based flow cytometric method (reference value: 0.32%); type: functional
RWPE-1 = assay: Cytotoxicity against human RWPE1 cells assessed as inhibition of cell viability after 48 hrs by MTT assay; type: cell-based; settings: RWPE-1, 48 h; procedure, shortened: as §1
DU-145 = assay: Potency index, ratio of curcumin IC50 to test compound IC50 for human DU145 cells; type: functional
PC-3 [17] = assay: Induction of apoptosis in human PC3 cells assessed as chromatin condensation at 0.5 uM after 48 hrs by acridine orange/ethidium bromide staining-based fluorescence inverted microscopic method; type: functional, cell-based; procedure, shortened: as §2
PC-3 [18] = assay: Induction of apoptosis in human PC3 cells assessed as appearance of horse-shoe shaped nuclei at 1 to 2 uM after 48 hrs by DAPI staining-based fluorescence microscopic method; type: functional, cell-based; procedure, shortened: as §3
PC-3 [19] = assay: Induction of reactive oxygen species formation in human PC3 cells at 1 to 2 uM after 6 hrs by DCFDA staining-based flow cytometric method; type: functional, cell-based
Procedure, shortened: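 PC-3 cells at 1 x 10^5 cells/mL adhered overnight, then exposed to 1 or 2 µM. Medium replaced with DCFDA (10 µM) for 0.5 h at room temperature in the dark; fluorescence read by flow cytometry (ex 488 nm, em 530 nm). Mean ± SEM of three experiments, one-way ANOVA with Dunnett's test.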

PC-3 [20] = assay: Cell cycle arrest in human PC3 cells assessed as accumulation at subG1 phase at 2 uM after 24 hrs by propidium iodide staining-based flow cytometric method (reference value: 0.38%); type: functional
NCI-H460 [21] = assay: Cytotoxicity against human NCI-H460 cells assessed as inhibition of cell viability after 48 hrs by MTT assay; type: functional, cell-based; settings: NCI-H460, 48 h; procedure, shortened: as §1
PC-3 [22] = assay: Induction of apoptosis in human PC3 cells assessed as appearance of horse-shoe shaped nuclei at 2 uM after 48 hrs by acridine orange/ethidium bromide staining-based fluorescence inverted microscopic method; type: functional, cell-based; procedure, shortened: as §2
PC-3 [23] = assay: Induction of apoptosis in human PC3 cells assessed as early apoptotic cells at 4 uM after 24 hrs by FITC-annexin V/propidium iodide staining-based flow cytometric method (reference value: 7.62%); type: functional
PC-3 [24] = assay: Induction of apoptosis in human PC3 cells assessed as destructive fragmentation of nuclei at 2 uM after 48 hrs by acridine orange/ethidium bromide staining-based fluorescence inverted microscopic method; type: functional, cell-based; procedure, shortened: as §2
PC-3 [25] = assay: Cell cycle arrest in human PC3 cells assessed as accumulation at G0/G1 phase at 1 uM after 24 hrs by propidium iodide staining-based flow cytometric method (reference value: 58.41%); type: functional
PC-3 [26] = assay: Induction of apoptosis in human PC3 cells assessed as late apoptotic cells at 2 uM after 24 hrs by FITC-annexin V/propidium iodide staining-based flow cytometric method (reference value: 5.75%); type: functional

Structure (SMILES): COc1cc(OC)c(/C=C/C(=O)/C=C/c2nc3ccccn3c2-c2ccc(F)c(F)c2)c(OC)c1
- IC50 (PC-3 [1]): 2110 nM
- Activity (PC-3 [2]): 1.32%
- Activity (PC-3 [3]): 23.67%
- Activity (PC-3 [4]): 48.34%
- Activity (PC-3 [5]): 52.3%
- IC50 (4T1): 1710 nM
- Activity (PC-3 [6]): Dose-dependent effect
- Activity (PC-3 [7]): 9.97%
- inhibition (Sus scrofa): 51.8%
- Ratio IC50 (NCI-H460 [8]): 6.5
- Activity (PC-3 [9]): Dose-dependent effect
- Activity (PC-3 [10]): Active
- Activity (PC-3 [11]): 0.57%
- Activity (PC-3 [12]): 55.84%
- Activity (PC-3 [13]): Active
- Activity (PC-3 [14]): Dose-dependent effect
- Activity (PC-3 [15]): 3.4%
- Activity (PC-3 [16]): 3.12%
- IC50 (RWPE-1): 4230 nM
- Ratio IC50 (DU-145): 11.1
- Activity (PC-3 [17]): Active
- Activity (PC-3 [18]): Active
- Activity (PC-3 [19]): Active
- Activity (PC-3 [20]): 0.74%
- IC50 (NCI-H460 [21]): 2630 nM
- Activity (PC-3 [22]): Active
- Activity (PC-3 [23]): 7.3%
- Activity (PC-3 [24]): Active
- Activity (PC-3 [25]): 44.87%
- Activity (PC-3 [26]): 27.94%
